Reference: ChEMBL document CHEMBL1287673, “Neo-tanshinlactone inspired synthesis, in vitro evaluation of novel substituted benzocoumarin derivatives as potent anti-breast cancer agents” (Bioorg Med Chem Lett, 2010)
pIC50: −log10 of the molar value. Calls of active or inactive are those of the source. No cut-off for these calls is given here.

Tests used:
MCF7 [1] = test: Anticancer activity against human MCF7 cells expressing estrogen receptor by MTT assay; format: functional, cell-based
MCF7 [2] = test: Cytotoxicity against human MCF7 cells expressing estrogen receptor assessed as loss of cell viability after 16 hrs by MTT assay; format: functional, cell-based
Procedure, shortened: (§1)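 1 × 10⁵ MCF-7 cells at 70–80% confluence exposed 16 h to increasing compound concentrations; growth inhibition read by MTT as percent (Total/Control); tamoxifen positive control; n = 9.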

[3] = Cytotoxicity activity against Sprague-Dawley rat osteoblast cells at 20 uM by MTT assay; format: cell-based
Procedure, shortened: (§2)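 Primary osteoblasts, 3 × 10³ cells/well, treated with 10 or 20 µM compound; viability and cell number read by MTT; n = 9.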

[4] = Cytotoxicity activity against Sprague-Dawley rat osteoblast cells at 10 uM by MTT assay; format: cell-based; procedure, shortened: as §2
MCF7 [5] = test: Induction of apoptosis in human MCF7 cells expressing estrogen receptor assessed as increase in caspase activity at 10 uM after 16 hrs; format: functional, cell-based
Procedure, shortened: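 1 × 10⁴ MCF-7 cells/well at 70–80% confluence grown 16 h, then 10 µM compound for 16 h. General (homogeneous) caspase activity read fluorometrically, excitation 465 nm, emission 520 nm; compared with negative control.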

MCF7 [6] = test: Cytotoxicity against human MCF7 cells expressing estrogen receptor assessed as loss of cell viability at 20 uM after 16 hrs by MTT assay; format: functional, cell-based; procedure, shortened: as §1
MCF7 [7] = test: Induction of apoptosis in human MCF7 cells expressing estrogen receptor assessed as cytoplasmic condensation at 10 uM after 18 hrs by Hoechst 33342 staining; format: functional, cell-based
Procedure, shortened: (§3)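 MCF-7 at 70–80% confluence given 10 µM compound for 18 h in complete growth medium, then Hoechst 33342 stained and imaged with a ×40 objective. Apoptotic nuclei scored by shape and intensity and normalized to control; tamoxifen positive control.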

MCF7 [8] = test: Cell cycle arrest in human MCF7 cells expressing estrogen receptor assessed as accumulation at G1/G0 phase at 10 uM after 24 hrs using propidium iodide staining by flow cytometry; format: functional, cell-based
Procedure, shortened: (§4)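 MCF-7, 5 × 10⁵ cells/well at 70–80% confluence, serum-starved, then 10 µM compound for 24 h in phenol red-free medium. Cells fixed in 70% ethanol, rehydrated in PBS, and stained with PI (50 µg/ml) plus ribonuclease A (100 µg/ml). Flow cytometry gives % of cells in each cycle phase.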

MCF7 [9] = test: Induction of apoptosis in human MCF7 cells expressing estrogen receptor assessed as presence of nuclear fragmentation at 10 uM after 18 hrs by Hoechst 33342 staining; format: functional, cell-based; procedure, shortened: as §3
MCF7 [10] = test: Induction of apoptosis in human MCF7 cells expressing estrogen receptor assessed as presence of apoptotic body at 10 uM after 18 hrs by Hoechst 33342 staining; format: functional, cell-based; procedure, shortened: as §3
MCF7 [11] = test: Cytotoxicity against human MCF7 cells expressing estrogen receptor assessed as loss of cell viability at 10 uM after 16 hrs by MTT assay; format: functional, cell-based; procedure, shortened: as §1
MCF7 [12] = test: Induction of apoptosis in human MCF7 cells expressing estrogen receptor at 10 uM after 24 hrs using annexin-V FITC and propidium iodide staining by flow cytometry; format: functional, cell-based
Procedure, shortened: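 MCF-7 (5 × 10⁵ cells) at 70–80% confluence held 24 h in DMEM/10% FBS with or without 10 µM compound. Harvested, stained with Annexin-V-FITC and PI, and read by flow cytometry as % apoptotic (Annexin-positive/PI-negative) and necrotic (PI-positive) cells.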

MCF7 [13] = test: Cell cycle arrest in human MCF7 cells expressing estrogen receptor assessed as accumulation at G2 phase at 10 uM after 24 hrs using propidium iodide staining by flow cytometry; format: functional, cell-based; procedure, shortened: as §4

pIC50 (MCF7 [1]) | SMILES | other results
4.04 | CCCCN/C=C1C=C(/C=C/C(=O)c2ccc(OC)cc2)c2c(ccc3c(C)cc(=O)oc23)C/1=O | –
< 4.00 | CCN/C=C1C=C(/C=C/C(=O)c2ccc(C)cc2)c2c(ccc3c(C)cc(=O)oc23)C/1=O | –
< 4.00 | Cc1cc(=O)oc2c3c(ccc12)C(=O)/C(=C\NC(C)C)C=C3/C=C/C(=O)c1ccccc1 | –
4.49 | Cc1cc(=O)oc2c3c(ccc12)C(=O)/C(=C\NC(C)C)C=C3/C=C/C(=O)c1ccc(O)cc1 | –
< 4.00 | COc1ccc(C(=O)/C=C/C2=CC(=C/NC(C)C)/C(=O)c3ccc4c(C)cc(=O)oc4c32)cc1 | –
< 4.00 | Cc1cc(=O)oc2c3c(ccc12)C(=O)/C(=C\NC(C)(C)C)C=C3/C=C/C(=O)c1ccc(O)cc1 | –
4.52 | CCN/C=C1C=C(/C=C/C(=O)c2ccc(OC)cc2)c2c(ccc3c(C)cc(=O)oc23)C/1=O | –
< 4.00 | COc1ccc(C(=O)/C=C/C2=CC(=C/NC(C)(C)C)/C(=O)c3ccc4c(C)cc(=O)oc4c32)cc1 | –
4.01 | Cc1ccc(C(=O)/C=C/C2=CC(=C/NC(C)(C)C)/C(=O)c3ccc4c(C)cc(=O)oc4c32)cc1 | –
4.68 | Cc1ccc(C(=O)/C=C/C2=CC(=C/NC(C)C)/C(=O)c3ccc4c(C)cc(=O)oc4c32)cc1 | –
4.40 | CCCCN/C=C1C=C(/C=C/C(=O)c2ccc(O)cc2)c2c(ccc3c(C)cc(=O)oc23)C/1=O | –
< 4.00 | CCCCN/C=C1C=C(/C=C/C(=O)c2ccc(C)cc2)c2c(ccc3c(C)cc(=O)oc23)C/1=O | –
4.07 | CCN/C=C1C=C(/C=C/C(=O)c2ccc(O)cc2)c2c(ccc3c(C)cc(=O)oc23)C/1=O | –
4.46 | Cc1ccc(C(=O)/C=C/C2=CC(=C/NC(C)C)/C(=O)c3ccc4c(C)cc(=O)oc4c32)c(C)c1 | –

Continued, compound first:

SMILES | pIC50 (MCF7 [1]) | other results
Cc1cc(=O)oc2c1ccc1c(O)c(C=O)cc(/C=C/C(=O)c3ccccc3)c12 | < 4.00 | –
Cc1cc(=O)oc2c1ccc1c(O)c(C=O)cc(/C=C/C(=O)c3ccc(O)cc3)c12 | < 4.00 | –
Cc1ccc(C(=O)/C=C/c2cc(C=O)c(O)c3ccc4c(C)cc(=O)oc4c23)cc1 | < 4.00 | –
CCCCCCCN/C=C1/C=C(C=O)c2c(ccc3c(C)cc(=O)oc23)C1=O | < 4.00 | –
Cc1cc(=O)oc2c3c(ccc12)C(=O)/C(=C\NC(C)C)C=C3C=O | 3.89 | –
Cc1cc(=O)oc2c1ccc1c(O)c(C=O)cc(C=O)c12 | < 4.00 | –
CCN/C=C1C=C(/C=C/C(=O)c2ccccc2)c2c(ccc3c(C)cc(=O)oc23)C/1=O | 4.06 | –
CCN/C=C1/C=C(C=O)c2c(ccc3c(C)cc(=O)oc23)C1=O | < 4.00 | –
CCCCN/C=C1C=C(/C=C/C(=O)c2ccc(C)cc2C)c2c(ccc3c(C)cc(=O)oc23)C/1=O | < 4.00 | –
CCCN/C=C1/C=C(C=O)c2c(ccc3c(C)cc(=O)oc23)C1=O | 5.10 | Activity (MCF7 [2]): Dose-dependent effect; Activity [3]: Non-toxic; Activity [4]: Non-toxic; Activity (MCF7 [5]): Active; Activity (MCF7 [6]): Toxic; Activity (MCF7 [7]): Active; Activity (MCF7 [8]): Active; Activity (MCF7 [9]): Active; Activity (MCF7 [10]): Active
Cc1ccc(C(=O)/C=C/c2cc(C=O)c(O)c3ccc4c(C)cc(=O)oc4c23)c(C)c1 | < 4.00 | –
CC/C(=C(\c1ccccc1)c1ccc(OCCN(C)C)cc1)c1ccccc1 [TAMOXIFEN] | 4.93 | –
CN/C=C1/C=C(C=O)c2c(ccc3c(C)cc(=O)oc23)C1=O | 5.42 | Activity (MCF7 [11]): Toxic; Activity (MCF7 [2]): Dose-dependent effect; Activity [3]: Non-toxic; Activity (MCF7 [12]): Active; Activity [4]: Non-toxic; Activity (MCF7 [5]): Active; Activity (MCF7 [7]): Active; Activity (MCF7 [8]): Active; Activity (MCF7 [9]): Active; Activity (MCF7 [10]): Active
COc1ccc(C(=O)/C=C/c2cc(C=O)c(O)c3ccc4c(C)cc(=O)oc4c23)cc1 | < 4.00 | –
CCN/C=C1C=C(/C=C/C(=O)c2ccc(C)cc2C)c2c(ccc3c(C)cc(=O)oc23)C/1=O | < 4.00 | –
CCCCN/C=C1C=C(/C=C/C(=O)c2ccccc2)c2c(ccc3c(C)cc(=O)oc23)C/1=O | 4.00 | –
Cc1cc(=O)oc2c3c(ccc12)C(=O)/C(=C\NC(C)(C)C)C=C3C=O | 4.70 | –
Cc1cc(=O)oc2c3c(ccc12)C(=O)/C(=C\NC(C)(C)C)C=C3/C=C/C(=O)c1ccccc1 | 4.04 | –
Cc1cc(=O)oc2c3c(ccc12)C(=O)/C(=C\NCCN1CCOCC1)C=C3C=O | < 4.00 | –
Cc1ccc(C(=O)/C=C/C2=CC(=C/NC(C)(C)C)/C(=O)c3ccc4c(C)cc(=O)oc4c32)c(C)c1 | < 4.00 | –
Cc1cc(=O)oc2c1ccc1c(O)cccc12 | < 4.00 | –
CCCCN/C=C1/C=C(C=O)c2c(ccc3c(C)cc(=O)oc23)C1=O | 5.19 | Activity (MCF7 [2]): Dose-dependent effect; Activity [3]: Non-toxic; Activity [4]: Non-toxic; Activity (MCF7 [5]): Active; Activity (MCF7 [13]): Active; Activity (MCF7 [7]): Active; Activity (MCF7 [9]): Active; Activity (MCF7 [10]): Active
